The values that follow come from PubChem BioAssay.

Molecules are shown by their SMILES. Active and inactive are the calls of the source.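 The calls were made as follows, unless noted: active = inhibition above 20% together with a positive visual image hit; inconclusive = visual image hit but inhibition not above 20%; inactive = no visual image hit.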

Assay [1] in a line: inhibitors of TNFa-induced NFkB p65 translocation, primary screen, imaging, HUVEC, MLSMR starter and 10KST1 sets (AID 438).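 Also: compound added about 3h40 before a 20 min TNFalpha stimulation.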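 As to inhibition: signal is the nuclear over cytoplasmic p65 intensity ratio per well.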 To be noted: HUVEC TNFa-induced p65 nuclear translocation; cell count: measured here: nuclei count (cytotoxicity indicator), at 2.08 µM; inhibition: at 2 µM, stronger effect = higher value, 0% TNFa-plus-vehicle, 100% no-TNFa wells.
A short description of assay [2]: inhibitors of mutant huntingtin aggregation, primary screen, imaging, exon1htt(103Q)mCFP cells, high-content imaging (AID 483;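 active = visual image review flags a hit and inhibition of aggregation exceeds 20%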;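 also: compound exposure lasted 3 days before fixation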;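 as to nuclei count: percent of the per-plate median nuclei count of sample wells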). The note with it: exon1htt(103Q)mCFP cell line, aggregate imaging, at 2 µM; inhibition of aggregation: stronger effect = higher value; nuclei count: measured here: cell count, toxicity.
Assay [3] can be described thus: inhibitors of E-selectin induction by TNFa, primary screen, imaging, HUVEC, immunofluorescence, MLSMR starter and 10KST1 sets (AID 487;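 active = visually confirmed hit in the image check and inhibition above 20%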;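 as to inhibition: signal is fraction of cell area covered by stained E-selectin grains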;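 as to nuclei count: 100% = median nuclei count of all wells on the same plate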). The note with it: HUVEC TNFalpha-induced E-selectin immunofluorescence imaging, at 2 µM; inhibition: stronger effect = higher value; nuclei count: measured here: cell number, toxicity.
Assay [4] deals with Voltage-gated potassium channel subunit beta-2 (Rattus norvegicus) (UniProt P62483). As to the kind of experiment: KvBeta enzyme negative modulators, primary screen, biochemical, NADPH fluorescence (AID 622;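 active = fluorescence slope higher than the sample average by over 3 SD, cut at about -0.22 in these data, passing the limit was not always enough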;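 also: slope of raw intensity against log time taken from 70 to 1610 s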). The note with it: recombinant KvBeta, 4-cyanobenzaldehyde reduction, at 10 µM, stronger effect = higher value.
The target is the same in assay [5]. Put plainly: KvBeta positive modulators, primary screen, biochemical, NADPH fluorescence (AID 623;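 active = NADPH fluorescence slope more negative than the mean of all samples by about 3 SD, 99.7% confidence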;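 also: fluorescence intensity change per second fitted from 20 to 320 s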). To be noted: Recombinant KvBeta, NADPH fluorescence decrease slope, 10 min; at 10 µM; stronger effect = lower value.
For assay [6], the target named is Muscarinic acetylcholine receptor M4 (Homo sapiens) (UniProt P08173). Put plainly: compounds altering M4/GIRK thallium flux, either direction, primary screen, M4 allosteric agonist project, cell-based, HEK293 M4/GIRK, BTC-AM (AID 625;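 active = fluorescence slope after compound addition differing from the mean of all tested samples at 99.7% confidence, mostly higher but some lower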;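 also: thallium influx through GIRK channels coupled to M4 in HEK293 cells with BTC-AM dye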). The note with it: at 10 µM, actives lie on both sides. In short, it runs like this: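 Material: HEK293 cells with M4 receptor and GIRK channels; Times: cells overnight at 37 °C, BTC-AM loading 1 h, reads 2 min total; Technique: kinetic BTC-AM fluorescence sampled at 1 Hz, 10 s pre-addition baseline; Read-out basis: slope over 15–24 s of trace normalized to starting intensity; Controls: carbachol positive, DMSO negative.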

Assay [7] in a line: inhibitors of Sendai virus-induced IRF3 signaling, primary screen, TLR/RLR signaling modifier project, cell-based, Sendai virus stimulus, luciferase, 10K MLSCN set (AID 602276;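 active = inhibition at or above 50% at 10 µM; inactive = inhibition below 50%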;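 also: firefly luciferase from ISG56 promoter only with Renilla not read in this screen; 0% = Sendai virus plus DMSO and 100% = medium plus DMSO without virus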). The note with it: HEK293 RL24 IRF3 luciferase reporter, at 10 µM, stronger effect = higher value.
Assay [8] in a line: inhibitors of poly I:C-induced TLR3 signaling, primary screen, cell-based, poly I:C stimulus, luciferase, 10K MLSCN set (AID 602277;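 active = inhibition of the reporter signal at or above 50%; inactive = inhibition below 50%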). To be noted: HEK293-TLR3 RL24 IRF3 luciferase reporter, at 10 µM, stronger effect = higher value. A general note: A reporter such as luciferase makes a cellular process visible.

Chain of Muscarinic acetylcholine receptor M4 (Homo sapiens) (P08173 whole entry, looked up): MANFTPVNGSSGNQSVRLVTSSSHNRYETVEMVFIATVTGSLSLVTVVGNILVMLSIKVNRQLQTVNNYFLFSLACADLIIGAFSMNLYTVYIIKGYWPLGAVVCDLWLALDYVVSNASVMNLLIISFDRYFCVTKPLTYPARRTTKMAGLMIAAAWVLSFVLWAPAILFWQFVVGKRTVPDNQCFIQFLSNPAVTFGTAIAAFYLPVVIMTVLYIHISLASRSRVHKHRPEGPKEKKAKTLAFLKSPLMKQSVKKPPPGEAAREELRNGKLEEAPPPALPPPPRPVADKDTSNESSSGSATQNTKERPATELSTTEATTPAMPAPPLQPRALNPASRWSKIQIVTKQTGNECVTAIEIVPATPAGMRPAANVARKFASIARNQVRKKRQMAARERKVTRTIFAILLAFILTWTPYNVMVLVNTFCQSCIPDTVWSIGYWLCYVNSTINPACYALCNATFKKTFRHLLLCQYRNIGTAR
Chain of Voltage-gated potassium channel subunit beta-2 (Rattus norvegicus) (P62483 whole entry, looked up): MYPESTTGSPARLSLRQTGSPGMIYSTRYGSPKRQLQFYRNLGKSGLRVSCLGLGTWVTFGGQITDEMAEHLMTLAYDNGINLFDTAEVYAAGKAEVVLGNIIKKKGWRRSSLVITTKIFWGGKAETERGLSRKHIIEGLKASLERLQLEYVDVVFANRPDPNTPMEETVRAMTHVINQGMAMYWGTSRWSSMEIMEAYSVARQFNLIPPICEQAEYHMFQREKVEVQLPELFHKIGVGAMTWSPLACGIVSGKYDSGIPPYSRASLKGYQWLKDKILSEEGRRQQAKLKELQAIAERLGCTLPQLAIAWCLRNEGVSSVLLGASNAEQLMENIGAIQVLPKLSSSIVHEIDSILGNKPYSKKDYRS

In the case of `CCOc1ccc(Cl)cc1S(=O)(=O)N1CCCC1`, the cell count in assay [1] was 208. The inhibition is 1.4% (inactive) in assay [1], -46.5% (inactive) in assay [3], 17% (inactive) in assay [7] and 15.8% (inactive) in assay [8]. The inhibition of aggregation in assay [2] was 0.2% (inactive). Further, the nuclei count in assay [2] came to 101%; in assay [3] it was 122%. The fluorescence slope was -0.453 (inactive) in assay [4] and 0.00537 (inactive) in assay [6]. Further, in assay [5], the NADPH fluorescence slope was 2.4e-05 (inactive).
Turning to `CCS(=O)(=O)c1nc2ccccc2n1CC(=O)N1CCCCC1`, the cell count in assay [1] amounted to 507. Also, the inhibition is 9.7% (inactive) in assay [1], -32.9% (inactive) in assay [3], 17.6% (inactive) in assay [7] and 27% (inactive) in assay [8]. In addition, the inhibition of aggregation in assay [2] is -6.2% (inactive). Further, the figures for the nuclei count in assay [2] and in assay [3] were 89.2% and 99.3%, respectively. Further, the results for the fluorescence slope in assay [4] and in assay [6] were -0.425 (inactive) and 0.00578 (inactive), respectively. Also, in assay [5], the NADPH fluorescence slope is -2.1e-05 (inactive).
Turning to `O=C(O)C1CCCN1C(=O)Nc1ccc(F)cc1` (centres undefined), the cell count in assay [1] came out at 543. Besides, the inhibition was -32.6% (inactive) in assay [1], -32.7% (inactive) in assay [3], 8.17% (inactive) in assay [7] and 10.2% (inactive) in assay [8]. Further, the inhibition of aggregation in assay [2] was 13.6% (inactive). Further, the nuclei count in assay [2] was found to be 91.3%; in assay [3], 98.5%. Further, the values for the fluorescence slope in assay [4] and in assay [6] were -0.301 (inactive) and 0.00613 (inactive), respectively. The NADPH fluorescence slope in assay [5] is -4.9e-05 (inactive).
Take `COCCN(C(=O)Cn1nnc2ccccc21)C(C(=O)NC1CCCC1)c1cc(OC)ccc1OC` (centres undefined): the cell count in assay [1] was 323. Further, the inhibition in assay [1] is 9% (inactive); in assay [3], -246% (inactive); in assay [7], 2.22% (inactive); in assay [8] it was 8.36% (inactive). Moreover, the inhibition of aggregation in assay [2] was 7.8% (inactive). Further, the nuclei count in assay [2] was 105%; in assay [3], 112%. In addition, the values for the fluorescence slope in assay [4] and in assay [6] were -0.491 (inactive) and 0.00575 (inactive), respectively. The NADPH fluorescence slope in assay [5] is 0.0001 (inactive).
On to `Cc1noc(C)c1CSc1nnc(-c2ccncc2)n1-c1cccc(Cl)c1C`, for which the cell count in assay [1] is 344. Besides, the inhibition in assay [1] is -2.1% (inactive); in assay [3] it was 51.9% (inactive); in assay [7], 10.2% (inactive); in assay [8], 34.9% (inactive). Moreover, in assay [2], the inhibition of aggregation is -9% (inactive). Further, the nuclei count amounted to 107% in assay [2] and 74.2% in assay [3]. Moreover, the fluorescence slope in assay [4] was -0.482 (inactive); in assay [6], 0.00492 (inactive). Further, the NADPH fluorescence slope in assay [5] is 5.5e-05 (inactive).
As to `CCC(=O)N1CCc2cc(S(=O)(=O)CCC(=O)Nc3c(C)n(C)n(-c4ccccc4)c3=O)ccc21`, the cell count in assay [1] turned out to be 598. Further, the inhibition was 7.7% (inactive) in assay [1], -110% (inactive) in assay [3], 2.43% (inactive) in assay [7] and 13.1% (inactive) in assay [8]. Further, the inhibition of aggregation in assay [2] was -10.8% (inactive). For the same molecule, the nuclei count in assay [2] was determined as 116%; in assay [3], 121%. Besides, the fluorescence slope in assay [4] is -0.434 (inactive); in assay [6], 0.00486 (inactive). The NADPH fluorescence slope in assay [5] was 0.000106 (inactive).
`Cc1ccc2ncnc(NCCCN3CCOCC3)c2c1`: the cell count in assay [1] amounted to 339. For the same molecule, the inhibition was -0.6% (inactive) in assay [1], -25.5% (inactive) in assay [3], -18.7% (inactive) in assay [7] and -21.1% (inactive) in assay [8]. Besides, the inhibition of aggregation in assay [2] is 4.8% (inactive). In addition, the nuclei count in assay [2] amounted to 101%; in assay [3], 115%. The fluorescence slope in assay [4] is -0.484 (inactive); in assay [6] it was 0.00376 (inactive). In addition, the NADPH fluorescence slope in assay [5] was -0.000336 (inactive).
With `COc1cccc(NC(=O)CSc2nnc(-c3cccs3)n2C)c1`, the cell count in assay [1] stood at 576. The inhibition in assay [1] was -8.5% (inactive); in assay [3], -65.4% (inactive); in assay [7], 8.77% (inactive); in assay [8] it was 6.56% (inactive). Also, the inhibition of aggregation in assay [2] is 19.8% (inactive). Moreover, the nuclei count came out at 65.7% in assay [2] and 95.9% in assay [3]. Also, the figures for the fluorescence slope in assay [4] and in assay [6] were -0.278 (inactive) and 0.00909 (inactive), respectively. The NADPH fluorescence slope in assay [5] is -5e-05 (inactive).
Turning to `CCOCCCNS(=O)(=O)c1ccc2c(c1)oc(=O)n2CC(=O)OCC`, the cell count in assay [1] stood at 454. Besides, the inhibition in assay [1] was -6.6% (inactive); in assay [3] it was -7.8% (inactive); in assay [7] it was 12.8% (inactive); in assay [8], 23.6% (inactive). Moreover, the inhibition of aggregation in assay [2] is 24.3% (inactive). Also, the nuclei count amounted to 119% in assay [2] and 82.5% in assay [3]. For the same molecule, the fluorescence slope in assay [4] is -0.444 (inactive); in assay [6], 0.00606 (inactive). For the same molecule, the NADPH fluorescence slope in assay [5] was 3.2e-05 (inactive).
Consider `CCOc1ccc2[nH]c(=O)c(CN(CCOC)C(=O)N3CCOCC3)cc2c1`, for which the cell count in assay [1] amounted to 373. In addition, the inhibition in assay [1] is 2.4% (inactive); in assay [3], -3.2% (inactive); in assay [7], 3.22% (inactive); in assay [8], 12.3% (inactive). Also, the inhibition of aggregation in assay [2] is -4% (inactive). The nuclei count is 90.4% in assay [2] and 99.9% in assay [3]. The fluorescence slope in assay [4] was -0.395 (inactive); in assay [6], 0.0064 (inactive). Besides, the NADPH fluorescence slope in assay [5] was 3.3e-05 (inactive).
Take `CCCCCn1c(CN(C)Cc2ccccc2)nc2c1c(=O)n(C)c(=O)n2C`: the cell count in assay [1] worked out at 529. Besides, the inhibition in assay [1] is -12.2% (inactive); in assay [3], -110% (inactive); in assay [7] it was 18.2% (inactive); in assay [8] it was -3.26% (inactive). In addition, the inhibition of aggregation in assay [2] is -2% (inactive). Further, the nuclei count in assay [2] stood at 86.5%; in assay [3] it was 110%. The values for the fluorescence slope in assay [4] and in assay [6] were -0.46 (inactive) and 0.00453 (inactive), respectively. For the same molecule, the NADPH fluorescence slope in assay [5] was -9.4e-05 (inactive).
`Cc1ccccc1NS(=O)(=O)c1ccc(NC(=O)c2ccco2)cc1`: the cell count in assay [1] was 349. Moreover, the inhibition in assay [1] is 1.1% (inactive); in assay [3], -24.6% (inactive); in assay [7], 15.3% (inactive); in assay [8], 13.6% (inactive). Moreover, in assay [2], the inhibition of aggregation is 5.8% (inactive). Besides, the nuclei count in assay [2] is 94.7%; in assay [3], 119%. Besides, the fluorescence slope is -0.587 (inactive) in assay [4] and 0.00578 (inactive) in assay [6]. Also, the NADPH fluorescence slope in assay [5] was 1.9e-07 (inactive).
For `O=C(C1CC2CCC1C2)N1CCN(Cc2ccc3c(c2)OCO3)CC1` (centres undefined), in assay [1], the cell count stood at 408. Moreover, the inhibition is 6.8% (inactive) in assay [1], -90.8% (inactive) in assay [3], 13.2% (inactive) in assay [7] and 19.3% (inactive) in assay [8]. Moreover, in assay [2], the inhibition of aggregation was 17.4% (inactive). Further, the results for the nuclei count in assay [2] and in assay [3] were 124% and 116%, respectively. Also, the fluorescence slope is -0.579 (inactive) in assay [4] and 0.00565 (inactive) in assay [6]. In assay [5], the NADPH fluorescence slope is -2.2e-05 (inactive).
As for `CCCOc1ccc(C2C(C(=O)c3ccc(C)o3)=C(O)C(=O)N2Cc2cccnc2)cc1` (centres undefined), in assay [1], the cell count came to 755. In addition, the inhibition in assay [1] was -2.8% (inactive); in assay [3], 35.3% (inactive); in assay [7], 9.82% (inactive); in assay [8], 3.74% (inactive). Moreover, in assay [2], the inhibition of aggregation was -9.2% (inactive). The nuclei count in assay [2] amounted to 105%; in assay [3], 107%. In addition, the fluorescence slope in assay [4] is -0.495 (inactive); in assay [6], 0.00434 (inactive). Also, in assay [5], the NADPH fluorescence slope is 9.3e-06 (inactive).

By inhibition is commonly meant the relative decrease from the control value, in per cent.
